Measured values as given in ChEMBL document CHEMBL1649306, “Arylimidamide DB766, a potential chemotherapeutic candidate for Chagas' disease treatment” (Antimicrob Agents Chemother, 2010).
Active and inactive are the calls of the source. No cut-off for these calls is given here.

Experiments:
Trypanosoma cruzi [1] = assay: Antitrypanosomal activity against bloodstream forms of Trypanosoma cruzi Columbian after 24 hrs by light microscopy in presence of 50% mouse blood; format: functional, organism-based
Procedure, shortened: (§1)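 Bloodstream trypomastigotes kept at 4°C for 24 h in freshly isolated 50% mouse blood with serial dilutions (up to 32 μM). Motile live parasites counted in a Neubauer chamber by light microscopy; IC50 calculated as concentration reducing parasite number by 50%.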

Trypanosoma cruzi [2] = assay: Antitrypanosomal activity against bloodstream forms of Trypanosoma cruzi Y after 24 hrs by light microscopy in presence of 50% mouse blood; format: functional, organism-based; procedure, shortened: as §1
Trypanosoma cruzi [3] = assay: Antitrypanosomal activity against bloodstream forms of Trypanosoma cruzi CL after 24 hrs by light microscopy in presence of 50% mouse blood; format: functional, organism-based; procedure, shortened: as §1
Trypanosoma cruzi [4] = assay: Antitrypanosomal activity against bloodstream forms of Trypanosoma cruzi YuYu after 24 hrs by light microscopy in presence of 50% mouse blood; format: functional, organism-based; procedure, shortened: as §1
Mus musculus [5] = assay: Cardiotoxicity in […] mouse assessed as effect on heart rate level at 100 mg/kg/day, po; format: toxicity, organism-based; parameters: route oral; conditions: in vivo
Procedure, shortened: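 Colombian strain, 5 × 10³ bloodstream forms i.p. into male C3H/He mice; 100 mg/kg/day given i.p. or by gavage (0.1 ml) daily for 10 doses from parasitemia onset. Mice sedated with diazepam (20 mg/kg i.p.), supine; eight-lead ECG from subcutaneous limb needle electrodes plus precordial lead II. Signal-averaged ECG; heart rate as beats per minute.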

Trypanosoma cruzi [6] = assay: Antitrypanosomal activity against Trypanosoma cruzi Columbian bloodstream forms infected in C3H mouse assessed as decrease in parasite load at 100 mg/kg/day, ip administered 21 days postinfection measured on day 46; format: functional, organism-based
Procedure, shortened: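 C3H/He mice infected i.p. with 10^2 Colombian strain bloodstream forms. Treatment started at parasitemia onset (21 dpi) with daily doses for 10 treatments, 0.1 ml i.p. Parasitemia measured by the Pizzi-Brener method; n ≥ 6 parasitemic mice per group.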

Trypanosoma cruzi [7] = assay: Antitrypanosomal activity against Trypanosoma cruzi Y epimastigotes after 24 hrs by light microscopy; format: functional, organism-based
Procedure, shortened: (§2)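 Epimastigotes from 5-day exponential cultures, 5 × 10^6 parasites/ml in LIT medium, incubated at 28°C up to 96 h with DB766 0 to 32 μM or Bz 0 to 250 μM. Counted daily in a Neubauer chamber. IC50 averaged from at least three determinations in duplicate.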

Trypanosoma cruzi [8] = assay: Antitrypanosomal activity against Trypanosoma cruzi Columbian bloodstream forms infected in C3H mouse assessed as survival of mouse at 100 mg/kg/day, po administered 5 days postinfection for 10 consecutive days measured after 31 days; format: functional
Procedure, shortened: (§3)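 Male C3H/He (H-2k) mice infected i.p. with 5 × 10^3 Colombian-strain bloodstream trypomastigotes; only parasitemia-positive mice grouped (n ≥ 6). DB766 100 mg/kg/day given i.p. (0.1 ml) or by gavage (0.1 ml), daily for 10 treatments. Parasitemia by Pizzi-Brener method; mortality checked daily, expressed as cumulative percentage.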

Mus musculus [9] = assay: Hepatotoxicity in Swiss-Webster mouse assessed as effect on GPT level at 50 mg/kg/day, ip administered 21 days postinfection measured on day 120; format: toxicity, organism-based; parameters: route intraperitoneal; conditions: in vivo, 504 h
Mus musculus [10] = assay: Hepatotoxicity in Swiss-Webster mouse assessed as increased GPT level at 100 mg/kg/day, ip administered 21 days postinfection measured on day 120; format: toxicity, organism-based; parameters: route intraperitoneal; conditions: in vivo, 504 h
Mus musculus [11] = assay: Toxicity in […](H-2k) mouse assessed as effect on creatine kinase level at 100 mg/kg/day, po; format: organism-based; parameters: route oral; conditions: in vivo
Trypanosoma cruzi [12] = assay: Antitrypanosomal activity against Trypanosoma cruzi Y bloodstream forms infected in Swiss-Webster mouse assessed as decrease in parasite load at 100 mg/kg/day, po administered 8 days postinfection measured on day 2; format: functional, organism-based
Procedure, shortened: (§4)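 Male Swiss mice infected i.p. with 10^4 Y strain bloodstream forms. Given 0.2 ml i.p. at 5 and 8 dpi, or daily for 10 days from 5 dpi; reference drug given by gavage. Parasitemia measured by the Pizzi-Brener method, cumulative mortality checked daily to 120 dpi, n ≥ 6 per group.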

Trypanosoma cruzi [13] = assay: Antitrypanosomal activity against Trypanosoma cruzi Y bloodstream forms infected in Swiss-Webster mouse assessed as decrease in parasite load at 100 mg/kg/day, po administered 5 days postinfection for 10 alternate days measured after 31 days; format: functional; parameters: scale not given: the % may be the effect or the level left
Procedure, shortened: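 Male Swiss mice infected with 10^4 Y strain bloodstream forms and treated every other day with 100 mg/kg/day, reference drug by gavage. Parasitemia measured by the Pizzi-Brener method.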

Mus musculus [14] = assay: Hepatotoxicity in Swiss-Webster mouse assessed as effect on GPT level at 25 mg/kg/day, ip administered 21 days postinfection measured on day 120; format: toxicity, organism-based; parameters: route intraperitoneal; conditions: in vivo, 504 h
[15] = Toxicity in […](H-2k) mouse assessed as mortality at cumulative dose of 100 mg/kg, po measured after 48 hrs; format: organism-based; parameters: dose 100 mg/kg, route oral; conditions: in vivo, read-out: Activity
Mus musculus [16] = assay: Hepatotoxicity against Swiss-Webster mouse assessed as GPT at 100 mg/kg/day measured after 14 days postinfection; format: toxicity, organism-based; conditions: in vivo, 336 h
Trypanosoma cruzi [17] = assay: Antitrypanosomal activity against Trypanosoma cruzi Y infected in Swiss-Webster mouse assessed as decrease in parasite-induced weight loss at 100 mg/kg/day, ip administered 5 days post-infection for 10 consecutive days measured on day 120; format: functional, organism-based
Procedure, shortened: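 Body weight of infected, treated mice followed from 0 to 120 dpi.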

Trypanosoma cruzi [18] = assay: Antitrypanosomal activity against Trypanosoma cruzi 958 epimastigotes after 24 hrs by light microscopy; format: functional, organism-based; conditions: Trypanosoma cruzi, 958, 24 h; procedure, shortened: as §2
Trypanosoma cruzi [19] = assay: Antitrypanosomal activity against Trypanosoma cruzi Columbian bloodstream forms infected in C3H mouse assessed as decrease in parasite load at 100 mg/kg/day, ip administered 5 days postinfection for 10 consecutive days measured after 31 days; format: functional; parameters: scale not given: the % may be the effect or the level left; conditions: route intraperitoneal
Procedure, shortened: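 C3H/He mice infected i.p. with 10^3 or 5 × 10^3 Colombian strain bloodstream forms. Treated daily for 10 days with 0.1 ml i.p. or by gavage, reference drug given by gavage. Parasitemia measured by the Pizzi-Brener method; n ≥ 6 parasitemic mice per group.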

Mus musculus [20] = assay: Toxicity in female Swiss-Webster mouse assessed as mortality at cumulative dose of 200 mg/kg, ip measured after 48 hrs; format: organism-based; parameters: dose 200 mg/kg, route intraperitoneal; conditions: in vivo
Procedure, shortened: (§5)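 Uninfected 8–10-week-old female and male Swiss Webster and C3H/He (H-2k) mice injected i.p. on day 1 every 2 h with escalating doses: 5, 15, 30, 50 and 100 mg/kg (cumulative 20, 50, 100, 200 mg/kg). Toxic and subtoxic signs inspected on days 2–3 per OECD guidelines; tolerated dose set at 48 h.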

Mus musculus [21] = assay: Toxicity in male Swiss-Webster mouse assessed as mortality at cumulative dose of 200 mg/kg, ip measured after 48 hrs; format: organism-based; parameters: dose 200 mg/kg, route intraperitoneal; conditions: in vivo; procedure, shortened: as §5
Trypanosoma cruzi [22] = assay: Antitrypanosomal activity against Trypanosoma cruzi 875 epimastigotes after 24 hrs by light microscopy; format: functional, organism-based; conditions: Trypanosoma cruzi, 875, 24 h; procedure, shortened: as §2
Trypanosoma cruzi [23] = assay: Antitrypanosomal activity against Trypanosoma cruzi 956 epimastigotes after 24 hrs by light microscopy; format: functional, organism-based; conditions: Trypanosoma cruzi, 956, 24 h; procedure, shortened: as §2
Trypanosoma cruzi [24] = assay: Antitrypanosomal activity against Trypanosoma cruzi MS1523 epimastigotes after 24 hrs by light microscopy; format: functional, organism-based; conditions: MS1523, 24 h; procedure, shortened: as §2
Trypanosoma cruzi [25] = assay: Antitrypanosomal activity against Trypanosoma cruzi Y bloodstream forms infected in Swiss-Webster mouse assessed as survival of mouse at 100 mg/kg/day, ip administered 8 days postinfection measured on day 120; format: functional, organism-based; procedure, shortened: as §4
Trypanosoma cruzi [26] = assay: Antitrypanosomal activity against Trypanosoma cruzi 855 epimastigotes after 24 hrs by light microscopy; format: functional, organism-based; conditions: Trypanosoma cruzi, 855, 24 h; procedure, shortened: as §2
Mus musculus [27] = assay: Toxicity in male Swiss-Webster mouse assessed as weight loss at cumulative dose of 200 mg/kg, ip measured after 48 hrs; format: organism-based; parameters: dose 200 mg/kg, route intraperitoneal; conditions: in vivo
Procedure, shortened: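 Acute toxicity in 8–10-week-old Swiss Webster mice. i.p. injections every 2 h of 5, 15, 30, 50 and 100 mg/kg (cumulative 200 mg/kg) on day 1. Toxic and subtoxic signs inspected on days 2 and 3 per OECD guidelines; outcome read 48 h after injection.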

Mus musculus [28] = assay: Toxicity in […](H-2k) mouse assessed as mortality at cumulative dose of 200 mg/kg, ip measured after 48 hrs; format: organism-based; parameters: dose 200 mg/kg, route intraperitoneal; conditions: in vivo; procedure, shortened: as §5
Trypanosoma cruzi [29] = assay: Antitrypanosomal activity against Trypanosoma cruzi RBVIII epimastigotes after 24 hrs by light microscopy; format: functional, organism-based; procedure, shortened: as §2
Mus musculus [30] = assay: Cytotoxicity against Swiss-Webster mouse assessed as effect on creatine kinase at 100 mg/kg/day measured after 14 days postinfection; format: organism-based; conditions: in vivo, 336 h
Trypanosoma cruzi [31] = assay: Antitrypanosomal activity against Trypanosoma cruzi 960 epimastigotes after 24 hrs by light microscopy; format: functional, organism-based; conditions: Trypanosoma cruzi, 960, 24 h; procedure, shortened: as §2
Trypanosoma cruzi [32] = assay: Antitrypanosomal activity against Trypanosoma cruzi Columbian bloodstream forms infected in C3H mouse assessed as survival of mouse at 100 mg/kg/day, ip administered 5 days postinfection for 10 consecutive days measured after 31 days; format: functional; conditions: route intraperitoneal; procedure, shortened: as §3

## N=C(N)c1ccc(-c2ccc(-c3ccc(C(=N)N)cc3)o2)cc1 [FURAMIDINE]
Trypanosoma cruzi [1]
  IC50: > 32 µM
Trypanosoma cruzi [2]
  IC50: > 32 µM
Trypanosoma cruzi [3]
  IC50: > 32 µM
Trypanosoma cruzi [4]
  IC50: > 32 µM

## O=C(Cn1ccnc1[N+](=O)[O-])NCc1ccccc1 [BENZNIDAZOLE]
Mus musculus [5]
  Activity: Non-toxic
Trypanosoma cruzi [6]
  Activity: inactive
Trypanosoma cruzi [7]
  IC50: 7.65 µM
  IC90: 86.6 µM
Trypanosoma cruzi [8]
  Activity: 100%
Mus musculus [9]
  Activity: Non-toxic
Mus musculus [10]
  Activity: Toxic
Mus musculus [11]
  Activity: 68%
Trypanosoma cruzi [12]
  Activity: inactive
Trypanosoma cruzi [13]
  Activity: 79.4%
Mus musculus [14]
  Activity: Non-toxic
[15]
  mortality at 48 h: 100%
Mus musculus [16]
  Activity: Non-toxic
Trypanosoma cruzi [17]
  Activity: Active
Trypanosoma cruzi [18]
  IC50: 13.7 µM
  IC90: 58.3 µM
Trypanosoma cruzi [19]
  Activity: 100%
Mus musculus [20]
  Activity: Non-toxic
Mus musculus [21]
  Activity: Non-toxic
Trypanosoma cruzi [22]
  IC50: 7.9 µM
  IC90: 196 µM
Trypanosoma cruzi [23]
  IC50: 3.96 µM
  IC90: 20.4 µM
Trypanosoma cruzi [24]
  IC50: 5.3 µM
  IC90: 30.6 µM
Trypanosoma cruzi [25]
  Activity: inactive
Trypanosoma cruzi [26]
  IC50: 12.6 µM
  IC90: 226 µM
Mus musculus [27]
  Activity: 7%
Mus musculus [28]
  Activity: Non-toxic
Trypanosoma cruzi [29]
  IC50: 5.06 µM
  IC90: 35.7 µM
Mus musculus [30]
  Activity: Non-toxic
Trypanosoma cruzi [31]
  IC50: 6.44 µM
  IC90: 38.2 µM
Trypanosoma cruzi [32]
  Activity: 99%
